ChEMBL document CHEMBL3621107, “Ring fusion strategy for synthesis and lead optimization of sulfur-substituted anthra[1,2-c][1,2,5]thiadiazole-6,11-dione derivatives as promising scaffold of antitumor agents” (Eur J Med Chem, 2015)

Legend:
Type in all cases: functional
[1] = Cytotoxicity against human colon cancer cells assessed as growth inhibition after 48 hrs by SRB assay; details: Cancer cell lines
How it was run: (§1)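 Values come from the NCI-60 five-dose panel (0.01–100 µM). The subpanel MID is the mean GI50 over the lines of that tumour subpanel. The selectivity ratio is the full-panel MID divided by the subpanel MID; 3–6 is rated moderate and >6 high.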

HCT-116 = experiment: Cytotoxicity against human HCT116 cells after 48 hrs by SRB assay; details: HCT-116, 48 h
How it was run: (§2)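 NCI-60 human tumour cell panel screen, second stage, run by the NCI Developmental Therapeutics Program. Compounds were tested at five concentrations (0.01, 0.1, 1, 10 and 100 μM). Percentage growth was plotted against log10 concentration for each cell line. GI50, TGI and LC50 were taken from these dose-response curves.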

SF-295 = experiment: Cytotoxicity against human SF295 cells after 48 hrs by SRB assay; details: SF-295, 48 h
How it was run: (§3)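 Second-stage NCI-60 panel run by the NCI Developmental Therapeutics Program, covering nine tumour subpanels. Five concentrations were tested: 0.01, 0.1, 1, 10 and 100 μM. Percentage growth at each level was plotted against log10 drug concentration. GI50, TGI and LC50 were read from these dose-response curves. Subpanel MID values were divided into the full-panel MID to give selectivity ratios.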

[2] = Cytotoxicity against human melanoma cells assessed as growth inhibition after 48 hrs by SRB assay; details: Melanoma cell; how it was run: as §1
MDA-MB-435 = experiment: Cytotoxicity against human MDA-MB-435 cells after 48 hrs by SRB assay; details: MDA-MB-435, 48 h; how it was run: as §3
[3] = Cytotoxicity against human EKVX cells after 48 hrs by SRB assay; how it was run: as §2
[4] = Cytotoxicity against human ovarian cancer cells assessed as growth inhibition after 48 hrs by SRB assay; details: Cancer cell lines; how it was run: as §1
IGROV-1 = experiment: Cytotoxicity against human IGROV1 cells after 48 hrs by SRB assay; details: IGROV-1, 48 h; how it was run: as §2
K562 = experiment: Cytotoxicity against human K562 cells after 48 hrs by SRB assay; details: K562, 48 h; how it was run: as §2
HCC 2998 = experiment: Cytotoxicity against human HCC2998 cells after 48 hrs by SRB assay; details: HCC 2998, 48 h; how it was run: as §2
HL-60(TB) = experiment: Cytotoxicity against human HL-60(TB) cells after 48 hrs by SRB assay; details: HL-60, 48 h
How it was run: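 NCI Developmental Therapeutics Program 60-cell-line screen, second stage: cells exposed to five concentrations (0.01, 0.1, 1, 10 and 100 μM). Growth is plotted against log10 concentration for each line, and GI50, TGI and LC50 are read from the dose-response curves.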

Malme-3M = experiment: Cytotoxicity against human MALME-3M cells after 48 hrs by SRB assay; how it was run: as §2
[5] = Cytotoxicity against human CNS cancer cells assessed as growth inhibition after 48 hrs by SRB assay; details: Cancer cell lines
How it was run: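 NCI-60 five-dose data (0.01–100 μM) were grouped by tumour subpanel. A subpanel mean (MID) of GI50 was computed for the CNS cancer lines. A selectivity ratio was obtained as full-panel MID divided by subpanel MID: 3–6 counts as moderate, >6 as high.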

NCI-H226 = experiment: Cytotoxicity against human NCI-H226 cells after 48 hrs by SRB assay; details: NCI-H226, 48 h; how it was run: as §3
[6] = Cytotoxicity against human non-small cell lung cancer cells assessed as growth inhibition after 48 hrs by SRB assay; details: Cancer cell lines; how it was run: as §1
SK-MEL-28 = experiment: Cytotoxicity against human SK-MEL-28 cells after 48 hrs by SRB assay; details: SK-MEL-28, 48 h; how it was run: as §3
HCT-15 = experiment: Cytotoxicity against human HCT15 cells after 48 hrs by SRB assay; details: HCT-15, 48 h; how it was run: as §2
SNB-19 = experiment: Cytotoxicity against human SNB19 cells after 48 hrs by SRB assay; details: SNB-19, 48 h; how it was run: as §3
SK-OV-3 = experiment: Cytotoxicity against human SKOV3 cells after 48 hrs by SRB assay; details: SK-OV-3, 48 h; how it was run: as §3
COLO 205 = experiment: Cytotoxicity against human COLO205 cells after 48 hrs by SRB assay; details: COLO 205, 48 h; how it was run: as §2
SK-MEL-5 = experiment: Cytotoxicity against human SK-MEL-5 cells after 48 hrs by SRB assay; details: SK-MEL-5, 48 h; how it was run: as §3
UO-31 = experiment: Cytotoxicity against human UO31 cells after 48 hrs by SRB assay; details: UO-31, 48 h
How it was run: (§4)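 NCI-60 five-dose study run by NCI DTP at 0.01, 0.1, 1, 10 and 100 µM. Percentage growth at each level was plotted against log10 concentration for each line, and GI50, TGI and LC50 were read from the dose-response curves.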

NCI-H23 = experiment: Cytotoxicity against human NCI-H23 cells after 48 hrs by SRB assay; details: NCI-H23, 48 h; how it was run: as §3
UACC-62 = experiment: Cytotoxicity against human UACC62 cells after 48 hrs by SRB assay; details: UACC-62, 48 h; how it was run: as §4
NCI-H522 = experiment: Cytotoxicity against human NCI-H522 cells after 48 hrs by SRB assay; details: NCI-H522, 48 h; how it was run: as §3
[7] = Cytotoxicity against human leukemia cells assessed as growth inhibition after 48 hrs by SRB assay; details: Leukemia cell; how it was run: as §1
HOP-62 = experiment: Cytotoxicity against human HOP62 cells after 48 hrs by SRB assay; details: HOP-62, 48 h; how it was run: as §2
[8] = read-out: LC50 (the source's name)

## O=C1c2ccccc2C(=O)c2c1cc(SCc1ccccc1)c1nsnc21
[1]
  GI50: 16.1 µM
HCT-116
  GI50: 7.29 µM
  TGI: 14.2 µM
HCT-116; [8]
  CC50: 27.5 µM
SF-295
  GI50: > 50 µM
  LC50: > 50 µM
  TGI: > 50 µM
[2]
  GI50: 10.6 µM
MDA-MB-435
  GI50: 9.19 µM
  LC50: 37.3 µM
  TGI: 18.5 µM
[3]
  GI50: 14.2 µM
  LC50: > 50 µM
  TGI: 26.3 µM
[4]
  GI50: 8.4 µM
IGROV-1
  GI50: 6.06 µM
  LC50: 38.9 µM
  TGI: 15.4 µM
K562
  GI50: 1470 nM
  LC50: > 50 µM
  TGI: 6.5 µM
HCC 2998
  GI50: > 50 µM
  LC50: > 50 µM
  TGI: > 50 µM
HL-60(TB)
  GI50: 1630 nM
  LC50: > 50 µM
  TGI: > 50 µM
Malme-3M
  GI50: 11 µM
  LC50: 44.6 µM
  TGI: 22.2 µM
[5]
  GI50: 9.48 µM
NCI-H226
  GI50: > 50 µM
  LC50 (concentration killing 50% of starting cells): > 50 µM
  TGI: 35.2 µM
[6]
  GI50: 9.57 µM
SK-MEL-28
  GI50: 10.3 µM
  TGI: 17.5 µM
SK-MEL-28; [8]
  CC50: 42.9 µM
HCT-15
  GI50: 8.27 µM
  LC50: 35.3 µM
  TGI: 17.1 µM
SNB-19
  GI50: 12.7 µM
  LC50: > 50 µM
  TGI: 38.8 µM
SK-OV-3
  GI50: 13.7 µM
  LC50: > 50 µM
  TGI: 18.5 µM
COLO 205
  GI50: 35.5 µM
  LC50: > 50 µM
  TGI: > 50 µM
SK-MEL-5
  GI50: 7.17 µM
  LC50: 49.8 µM
  TGI: 21.2 µM
UO-31
  GI50: 7.83 µM
  LC50: 43.5 µM
  TGI: 18.5 µM
NCI-H23
  GI50: 8.25 µM
  LC50: > 50 µM
  TGI: > 50 µM
UACC-62
  GI50: 8.22 µM
  LC50: 33.7 µM
  TGI: 18.6 µM
NCI-H522
  GI50: 8.64 µM
  LC50 (concentration giving 50% net cell kill): > 50 µM
  TGI: > 50 µM
[7]
  GI50: 2670 nM
HOP-62
  GI50: 10.7 µM
  LC50: 30.4 µM
  TGI: 13.6 µM
